In ChEMBL document CHEMBL4177603 (Bioorg Med Chem Lett, 2017):

Legend:
[1] = target: High affinity choline transporter 1 (Homo sapiens, UniProt Q9GZV3); assay: Displacement of [3H]hemicholinium-3 from recombinant human choline transporter after 60 mins by scintillation counting method
[2] = target: Voltage-gated inwardly rectifying potassium channel KCNH2 (Homo sapiens, UniProt Q12809); assay: Inhibition of human ERG by PatchXpress electrophysiology method
[3] = Solubility of the compound in aqueous buffer at pH 5.5; format: physicochemical
[4] = target: Prostaglandin G/H synthase 2 (Homo sapiens, UniProt P35354); assay: Inhibition of recombinant human COX2 using arachidonic acid as substrate measured after 5 mins by fluorescence assay
[5] = Volume of distribution at steady state in iv dosed mouse; format: ADME, organism-based; settings: in vivo, read-out: Vdss
[6] = target: Cannabinoid receptor 1 (Homo sapiens) (UniProt P21554); assay: Antagonist activity at recombinant human CB1 receptor expressed in CHOK1 cells assessed as inhibition of CP 55940-induced cAMP accumulation at 10 uM after 20 mins by HTRF assay relative to control; format: functional, cell-based
[7] = target: Sodium channel protein type 11 subunit alpha (Homo sapiens, UniProt Q9UI33); assay: Inhibition of human Nav1.9 expressed in HEK cells by automated patchXpress electrophysiology method; format: cell-based
[8] = Volume of distribution at steady state in dog at 0.3 mg/kg, iv via infusion for 0.5 hrs; format: ADME, organism-based, Canis lupus familiaris; settings: in vivo, read-out: Vdss
[9] = target: Androgen receptor (Homo sapiens) (UniProt P10275); assay: Displacement of [3H]methyltrienolone from human androgen receptor at 10 uM after 1440 mins by scintillation counting method
Homo sapiens [10] = organism: Homo sapiens; assay: Inhibition of neuronal type nAChR (unknown origin) at 10 uM by radioligand binding assay relative to control
[11] = target: Proto-oncogene tyrosine-protein kinase Src (Homo sapiens) (UniProt P12931); assay: Inhibition of recombinant human SRC at 10 uM using Ulight-Poly GAT[EAY(1:1:1)]n as substrate after 10 mins by LANCE assay
[12] = target: T1, Alpha-1A adrenergic receptor (Homo sapiens) (UniProt P35348); assay: Agonist activity at recombinant human alpha1a receptor expressed in CHOK1 cells assessed as increase in calcium flux at 10 uM by fluorescence assay relative to control; format: functional, cell-based
T1 sequence (whole entry): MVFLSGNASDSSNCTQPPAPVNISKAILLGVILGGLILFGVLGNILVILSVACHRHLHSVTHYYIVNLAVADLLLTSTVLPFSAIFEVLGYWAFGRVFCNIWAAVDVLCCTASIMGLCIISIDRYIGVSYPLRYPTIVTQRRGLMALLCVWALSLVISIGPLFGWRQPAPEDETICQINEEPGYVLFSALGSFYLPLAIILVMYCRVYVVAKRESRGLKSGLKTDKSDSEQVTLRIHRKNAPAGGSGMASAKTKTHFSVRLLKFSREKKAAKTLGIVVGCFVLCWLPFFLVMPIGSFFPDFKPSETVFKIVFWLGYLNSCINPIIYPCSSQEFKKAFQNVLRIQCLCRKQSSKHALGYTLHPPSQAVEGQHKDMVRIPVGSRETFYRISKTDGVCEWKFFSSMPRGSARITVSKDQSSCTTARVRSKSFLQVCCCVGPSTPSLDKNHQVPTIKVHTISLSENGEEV

[13] = target: GABA-A receptor; alpha-1/beta-2/gamma-2 (Homo sapiens) (UniProt P14867+P47870+P18507); assay: Displacement of [3H]muscimol from recombinant human GABAalpha1beta2gamma2 at 10 uM measured after 120 mins by scintillation counting method; format: protein-complex assay
[14] = Clearance in dog blood at 0.3 mg/kg, iv via infusion for 0.5 hrs; format: ADME, organism-based, Canis lupus familiaris; settings: whole blood
Summary of the method: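 Blood clearance was calculated from the measured plasma clearance and the measured blood:plasma ratio.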

[15] = target: Glutamate NMDA receptor (Rattus norvegicus) (UniProt P35439+Q00959+Q00960+Q00961+Q62645+Q8VHN2+Q9R1M7); assay: Displacement of [3H]CGP 39653 from rat brain NMDA receptor at 10 uM after 60 mins by scintillation counting method
Cytochrome P450 3A4 = Cytochrome P450 3A4 (Homo sapiens, UniProt P08684); assay: Inhibition of CYP3A4 (unknown origin); format: ADME
[16] = target: D(2) dopamine receptor (Homo sapiens) (UniProt P14416); assay: Antagonist activity at recombinant human D2S receptor expressed in HEK293 cells assessed as inhibition of dopamine-induced cell impedance at 10 uM by cellular dielectric spectroscopic method relative to control; format: cell-based
[17] = target: T1, Alpha-1A adrenergic receptor (Homo sapiens); assay: Displacement of [3H]prazosin from recombinant human alpha1a receptor at 10 uM after 60 mins by scintillation counting method
[18] = Primary phase half-life in dog at 0.3 mg/kg, iv via infusion for 0.5 hrs; format: ADME, organism-based, Canis lupus familiaris; settings: in vivo, read-out: alphat1/2 (converted)
Summary of the method: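 Dog IV pharmacokinetics, with half-life reported as two values: α (initial phase) and β (terminal phase) of the disposition profile.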

[19] = target: Adenosine receptor A1 (Homo sapiens) (UniProt P30542); assay: Agonist activity at recombinant human adenosine A1 receptor expressed in mouse BA/F3 cells assessed as increase in calcium flux at 10 uM by spectrophotometric method relative to control; format: functional, cell-based
[20] = target: Sodium channel protein type 5 subunit alpha (Homo sapiens, UniProt Q14524); assay: Inhibition of human Nav1.5 by Q-patch clamp electrophysiology method
[21] = target: Sodium channel protein type 8 subunit alpha (Homo sapiens, UniProt Q9UQD0); assay: Inhibition of human Nav1.6 expressed in HEK cells by patch clamp electrophysiology method; format: cell-based
Homo sapiens [22] = organism: Homo sapiens; assay: Displacement of [125I]alpha-bungarotoxin from human muscle type nAChR at 10 uM after 120 mins by scintillation counting method
[23] = target: Sodium channel protein type 3 subunit alpha (Homo sapiens, UniProt Q9NY46); assay: Inhibition of human Nav1.3 expressed in HEK cells by patch clamp electrophysiology method; format: cell-based
[24] = target: Prostaglandin G/H synthase 2 (Homo sapiens) (UniProt P35354); assay: Inhibition of recombinant human COX2 at 10 uM using arachidonic acid as substrate measured after 5 mins by fluorescence assay
Cytochrome P450 2C19 = Cytochrome P450 2C19 (Homo sapiens, UniProt P33261); assay: Inhibition of CYP2C19 (unknown origin); format: ADME
[25] = target: D(1A) dopamine receptor (Homo sapiens) (UniProt P21728); assay: Displacement of [3H]SCH 23390 from recombinant human D1 receptor at 10 uM after 60 mins by scintillation counting method
[26] = target: Type-1 angiotensin II receptor (Homo sapiens) (UniProt P30556); assay: Agonist activity at recombinant human AT1 receptor expressed in HEK293 cells assessed as increase in calcium flux at 10 uM by spectrophotometric method relative to control; format: functional, cell-based
[27] = target: Alpha-2B adrenergic receptor (Homo sapiens) (UniProt P18089); assay: Agonist activity at recombinant human alpha2b receptor expressed in HEK293 cells assessed as increase in cAMP accumulation at 10 uM measured after 30 mins by HTRF assay relative to control; format: functional, cell-based
[28] = Permeability in RRCK cells; format: ADME, cell-based, Canis lupus familiaris, MDCKII-LE; settings: dog, MDCK; read-out: permeability

Chain of High affinity choline transporter 1 (Q9GZV3 whole entry): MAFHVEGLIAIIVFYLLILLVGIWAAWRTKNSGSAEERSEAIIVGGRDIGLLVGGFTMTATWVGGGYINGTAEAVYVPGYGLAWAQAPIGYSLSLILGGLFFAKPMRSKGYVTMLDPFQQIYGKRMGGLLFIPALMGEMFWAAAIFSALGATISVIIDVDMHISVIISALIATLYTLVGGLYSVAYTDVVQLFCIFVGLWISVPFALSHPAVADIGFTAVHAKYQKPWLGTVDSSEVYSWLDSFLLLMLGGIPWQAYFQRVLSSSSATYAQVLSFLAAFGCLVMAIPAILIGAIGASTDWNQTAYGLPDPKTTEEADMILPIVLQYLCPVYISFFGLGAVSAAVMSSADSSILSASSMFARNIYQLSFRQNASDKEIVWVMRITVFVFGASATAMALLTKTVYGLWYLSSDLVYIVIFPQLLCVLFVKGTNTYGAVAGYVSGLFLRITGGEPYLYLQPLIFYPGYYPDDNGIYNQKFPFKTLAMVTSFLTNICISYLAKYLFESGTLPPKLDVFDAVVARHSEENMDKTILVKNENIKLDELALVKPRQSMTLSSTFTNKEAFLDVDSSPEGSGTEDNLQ
Chain of Sodium channel protein type 5 subunit alpha (Q14524 whole entry): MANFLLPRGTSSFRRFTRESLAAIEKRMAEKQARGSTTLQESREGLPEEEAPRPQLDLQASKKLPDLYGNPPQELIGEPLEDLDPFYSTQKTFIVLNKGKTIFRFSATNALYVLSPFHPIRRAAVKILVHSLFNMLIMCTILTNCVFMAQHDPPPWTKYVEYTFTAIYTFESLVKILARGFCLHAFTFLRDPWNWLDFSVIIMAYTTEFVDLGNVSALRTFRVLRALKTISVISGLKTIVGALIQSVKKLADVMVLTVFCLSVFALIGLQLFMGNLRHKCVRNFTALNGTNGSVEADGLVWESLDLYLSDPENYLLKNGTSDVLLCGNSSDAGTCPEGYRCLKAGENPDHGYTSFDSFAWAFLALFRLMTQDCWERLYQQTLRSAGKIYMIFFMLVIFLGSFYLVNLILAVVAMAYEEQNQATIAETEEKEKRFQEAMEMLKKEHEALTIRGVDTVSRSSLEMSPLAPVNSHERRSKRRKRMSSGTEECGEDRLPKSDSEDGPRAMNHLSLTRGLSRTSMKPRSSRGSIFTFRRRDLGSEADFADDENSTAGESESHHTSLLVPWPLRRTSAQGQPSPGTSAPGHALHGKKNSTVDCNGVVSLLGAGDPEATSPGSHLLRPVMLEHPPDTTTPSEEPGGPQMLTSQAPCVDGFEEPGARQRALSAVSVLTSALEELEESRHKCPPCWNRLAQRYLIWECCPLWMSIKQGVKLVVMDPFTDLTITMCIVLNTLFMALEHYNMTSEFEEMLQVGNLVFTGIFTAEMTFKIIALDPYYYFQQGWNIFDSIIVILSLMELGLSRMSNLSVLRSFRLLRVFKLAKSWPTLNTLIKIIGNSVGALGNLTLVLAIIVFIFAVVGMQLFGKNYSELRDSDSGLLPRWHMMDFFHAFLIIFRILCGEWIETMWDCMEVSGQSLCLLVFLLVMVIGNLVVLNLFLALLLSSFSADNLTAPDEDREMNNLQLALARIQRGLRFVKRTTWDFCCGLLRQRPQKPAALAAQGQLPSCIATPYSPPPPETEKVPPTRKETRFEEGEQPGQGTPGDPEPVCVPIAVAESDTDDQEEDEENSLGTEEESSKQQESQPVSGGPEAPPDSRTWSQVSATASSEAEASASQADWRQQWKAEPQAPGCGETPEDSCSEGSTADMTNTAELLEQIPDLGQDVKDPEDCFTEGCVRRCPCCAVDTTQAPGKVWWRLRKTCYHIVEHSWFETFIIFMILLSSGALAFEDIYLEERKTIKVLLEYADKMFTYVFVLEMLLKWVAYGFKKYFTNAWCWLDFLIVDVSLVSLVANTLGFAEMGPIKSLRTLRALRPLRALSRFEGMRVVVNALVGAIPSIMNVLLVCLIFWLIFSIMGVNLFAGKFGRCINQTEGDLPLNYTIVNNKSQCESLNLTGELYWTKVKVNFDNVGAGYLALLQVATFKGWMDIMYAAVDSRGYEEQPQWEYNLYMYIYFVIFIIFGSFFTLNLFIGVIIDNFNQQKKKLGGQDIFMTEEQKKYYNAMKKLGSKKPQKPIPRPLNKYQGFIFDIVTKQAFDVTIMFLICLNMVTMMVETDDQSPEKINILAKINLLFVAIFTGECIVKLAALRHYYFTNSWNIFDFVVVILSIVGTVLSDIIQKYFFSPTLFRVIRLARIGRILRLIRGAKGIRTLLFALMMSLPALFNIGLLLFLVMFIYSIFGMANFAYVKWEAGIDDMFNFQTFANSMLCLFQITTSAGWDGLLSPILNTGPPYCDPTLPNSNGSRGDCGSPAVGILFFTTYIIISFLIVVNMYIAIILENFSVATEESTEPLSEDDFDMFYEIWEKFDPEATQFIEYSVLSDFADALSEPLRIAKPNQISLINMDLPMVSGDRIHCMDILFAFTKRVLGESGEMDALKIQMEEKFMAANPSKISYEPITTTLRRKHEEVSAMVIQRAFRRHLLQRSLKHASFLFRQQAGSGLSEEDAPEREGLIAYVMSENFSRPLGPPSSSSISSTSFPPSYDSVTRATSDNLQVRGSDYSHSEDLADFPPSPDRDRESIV
Chain of Androgen receptor (Homo sapiens) (P10275 whole entry): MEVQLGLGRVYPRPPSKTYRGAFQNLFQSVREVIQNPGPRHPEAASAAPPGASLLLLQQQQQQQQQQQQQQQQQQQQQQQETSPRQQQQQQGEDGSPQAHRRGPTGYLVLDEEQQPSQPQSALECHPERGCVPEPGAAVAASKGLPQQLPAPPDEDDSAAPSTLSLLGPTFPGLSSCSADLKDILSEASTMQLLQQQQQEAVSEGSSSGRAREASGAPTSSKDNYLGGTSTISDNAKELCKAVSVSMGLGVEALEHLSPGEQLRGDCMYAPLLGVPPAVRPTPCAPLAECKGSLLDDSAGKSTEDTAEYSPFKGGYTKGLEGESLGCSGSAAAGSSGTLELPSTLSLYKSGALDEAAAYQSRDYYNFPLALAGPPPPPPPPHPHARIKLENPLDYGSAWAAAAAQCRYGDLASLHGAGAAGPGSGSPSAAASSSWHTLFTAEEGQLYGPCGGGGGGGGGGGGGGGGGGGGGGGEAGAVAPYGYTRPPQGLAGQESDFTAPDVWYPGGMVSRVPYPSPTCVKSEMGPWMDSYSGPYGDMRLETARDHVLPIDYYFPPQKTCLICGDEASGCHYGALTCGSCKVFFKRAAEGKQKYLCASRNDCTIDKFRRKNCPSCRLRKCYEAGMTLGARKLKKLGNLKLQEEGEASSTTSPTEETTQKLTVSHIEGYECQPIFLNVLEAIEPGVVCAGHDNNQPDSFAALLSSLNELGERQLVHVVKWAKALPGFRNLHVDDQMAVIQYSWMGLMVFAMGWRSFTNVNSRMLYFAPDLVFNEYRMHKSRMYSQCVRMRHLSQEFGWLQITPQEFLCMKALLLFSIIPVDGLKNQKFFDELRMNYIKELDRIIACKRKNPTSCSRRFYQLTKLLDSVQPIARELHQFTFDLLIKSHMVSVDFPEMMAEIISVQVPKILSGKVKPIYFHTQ
Chain of D(1A) dopamine receptor (Homo sapiens) (P21728 whole entry): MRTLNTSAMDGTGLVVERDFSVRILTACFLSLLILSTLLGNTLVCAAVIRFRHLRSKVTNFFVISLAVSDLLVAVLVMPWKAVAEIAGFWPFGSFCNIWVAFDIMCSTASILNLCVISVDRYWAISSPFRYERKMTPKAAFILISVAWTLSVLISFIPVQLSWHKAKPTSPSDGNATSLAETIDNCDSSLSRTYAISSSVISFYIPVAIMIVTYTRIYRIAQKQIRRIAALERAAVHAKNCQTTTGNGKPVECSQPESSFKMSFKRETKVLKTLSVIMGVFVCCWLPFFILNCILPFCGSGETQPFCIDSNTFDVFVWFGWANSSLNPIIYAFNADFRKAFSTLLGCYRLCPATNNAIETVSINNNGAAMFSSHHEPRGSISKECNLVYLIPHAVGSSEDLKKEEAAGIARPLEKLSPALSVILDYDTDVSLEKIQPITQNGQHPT
Chain of Adenosine receptor A1 (Homo sapiens) (P30542 whole entry): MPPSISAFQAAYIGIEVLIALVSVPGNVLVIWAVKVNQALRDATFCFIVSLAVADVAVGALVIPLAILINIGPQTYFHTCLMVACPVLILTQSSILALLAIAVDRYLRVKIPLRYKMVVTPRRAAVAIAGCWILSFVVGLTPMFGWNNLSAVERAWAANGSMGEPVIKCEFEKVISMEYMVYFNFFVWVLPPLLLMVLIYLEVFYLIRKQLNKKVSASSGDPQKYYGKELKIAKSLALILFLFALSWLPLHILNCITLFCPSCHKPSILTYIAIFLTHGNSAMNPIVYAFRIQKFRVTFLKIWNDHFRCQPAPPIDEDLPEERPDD
Chain of Alpha-2B adrenergic receptor (Homo sapiens) (P18089 whole entry): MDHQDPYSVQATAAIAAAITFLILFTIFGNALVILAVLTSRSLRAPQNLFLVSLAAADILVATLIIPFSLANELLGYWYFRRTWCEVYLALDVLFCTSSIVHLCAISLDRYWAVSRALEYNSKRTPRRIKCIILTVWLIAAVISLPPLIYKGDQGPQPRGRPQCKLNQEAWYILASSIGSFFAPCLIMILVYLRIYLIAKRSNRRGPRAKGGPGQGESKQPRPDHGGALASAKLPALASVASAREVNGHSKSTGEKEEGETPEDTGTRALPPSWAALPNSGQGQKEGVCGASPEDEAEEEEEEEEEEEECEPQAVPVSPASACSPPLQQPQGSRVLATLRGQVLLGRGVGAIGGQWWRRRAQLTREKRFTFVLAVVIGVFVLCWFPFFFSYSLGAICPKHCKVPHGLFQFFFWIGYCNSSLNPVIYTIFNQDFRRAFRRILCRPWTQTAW

`N#Cc1cc(S(=O)(=O)Nc2ncns2)ccc1Oc1ccc(-c2cccc(C(F)(F)F)c2)cc1-c1ccnc(CNCCC2CCNCC2)c1` gave an IC50 [1] of 120 nM, a Ki [1] of 68 nM and an IC50 [2] of over 25200 nM. It also gave a solubility [3] of over 1840 µg/mL, an IC50 [4] of 3650 nM and a Vd [5] of 0.54 L/kg. It also gave an inhibition [6] of 11%, an IC50 [7] of over 10000 nM and a Vd [8] of 0.46 L/kg. It also gave an inhibition [9] of 27%, an inhibition (Homo sapiens [10]) of 34% and an inhibition [11] of 9%. The Activity [12] was 7%, the inhibition [13] was 0% and the clearance [14] was 39.8 mL/min/kg. The inhibition [15] was 21%, the IC50 (Cytochrome P450 3A4) was 1150 nM and the inhibition [16] was 31%. For the same compound, the inhibition [17] was -4%, the half-life [18] was 3.42 min and the Activity [19] was 107%. The IC50 [20] was 12800 nM, the IC50 [21] was 5.46 to 5.8 nM and the inhibition (Homo sapiens [22]) was 21%. It also gave an IC50 [23] of 6440 to 11500 nM, an inhibition [24] of 85% and an IC50 (Cytochrome P450 2C19) of 1320 nM. The inhibition [25] was 60%, the Activity [26] was -3% and the Activity [27] was -2%. The Papp [28] was 0.62 ×10⁻⁶ cm/s.
